Laboratory results published in ChEMBL document CHEMBL4680226, “Design, synthesis, and evaluation of N-phenyl-4-(2-phenylsulfonamido)-benzamides as microtubule-targeting agents in drug-resistant cancer cells, displaying HDAC inhibitory response” (Eur J Med Chem, 2020).
The source made the active and inactive calls. No cut-off for these calls is given here.

Key:
Histone deacetylase 8 = target: T1, Histone deacetylase 8 (Homo sapiens, UniProt Q9BY41); experiment: Inhibition of human recombinant HDAC8 using RHKAcKAc-AMC as substrate measured after 60 mins by fluorescence assay
T1 sequence (Q9BY41 whole entry): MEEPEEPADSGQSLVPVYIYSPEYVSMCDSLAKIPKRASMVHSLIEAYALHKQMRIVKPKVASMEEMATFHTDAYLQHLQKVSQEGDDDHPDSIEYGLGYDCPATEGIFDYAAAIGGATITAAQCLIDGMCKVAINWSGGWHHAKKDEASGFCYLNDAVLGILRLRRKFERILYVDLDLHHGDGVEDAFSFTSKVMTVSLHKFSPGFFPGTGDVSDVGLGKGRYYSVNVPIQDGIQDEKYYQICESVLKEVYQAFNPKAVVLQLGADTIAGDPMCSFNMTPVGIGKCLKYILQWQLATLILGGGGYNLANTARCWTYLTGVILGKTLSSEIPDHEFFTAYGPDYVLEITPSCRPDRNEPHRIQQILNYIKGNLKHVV

KB-VIN [1] = experiment: Induction of apoptosis in human KB-VIN cells assessed as increase in cleaved PARP expression by Western blot analysis; type: functional, cell-based
Summary of the method: (§1)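 Resistant KB cells attached overnight, then drug-treated at the stated concentrations and times (24 h or 48 h). Lysates were immunoblotted for cleaved PARP, caspase-3, -8 and -9, and γH2AX, with anti-mouse or anti-rabbit IgG secondaries.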

KB-VIN [2] = experiment: Induction of apoptosis in human KB-VIN cells assessed as increase in cleaved caspase-9 expression by Western blot analysis; type: functional, cell-based; summary of the method: as §1
KB7D [3] = experiment: Induction of apoptosis in human KB7D cells assessed as increase in cleaved PARP expression by Western blot analysis; type: functional, cell-based; summary of the method: as §1
KB7D [4] = experiment: Induction of apoptosis in human KB7D cells assessed as increase in cleaved caspase-3 expression by Western blot analysis; type: functional, cell-based; summary of the method: as §1
KB7D [5] = experiment: Induction of apoptosis in human KB7D cells assessed as increase in cleaved caspase-8 expression by Western blot analysis; type: functional, cell-based
Summary of the method: (§2)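 KB-7D cells in RPMI 1640 with 5% FBS and 1% penicillin-streptomycin at 37 °C, 5% CO2, attached overnight. Treated with indicated concentrations for 24 or 48 h, lysed, and immunoblotted for cleaved caspases.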

KB7D [6] = experiment: Induction of apoptosis in human KB7D cells assessed as increase in cleaved caspase-9 expression by Western blot analysis; type: functional, cell-based; summary of the method: as §2
KB-VIN [7] = experiment: Induction of apoptosis in human KB-VIN cells assessed as increase in cleaved PARP expression at 0.1 to 0.5 uM measured after 24 hrs by Western blot analysis; type: functional, cell-based; details: dose 0.1-0.5 µM; summary of the method: as §1
KB-VIN [8] = experiment: Induction of apoptosis in human KB-VIN cells assessed as increase in cleaved caspase-8 expression at 0.1 to 0.5 uM measured after 24 hrs by Western blot analysis; type: functional, cell-based; details: dose 0.1-0.5 µM; summary of the method: as §1
KB-VIN [9] = experiment: Induction of apoptosis in human KB-VIN cells assessed as increase in activated gammaH2AX expression at 0.1 to 0.5 uM measured after 24 hrs by Western blot analysis; type: functional, cell-based; details: dose 0.1-0.5 µM; summary of the method: as §1
KB-VIN [10] = experiment: Induction of apoptosis in human KB-VIN cells assessed as increase in cleaved caspase-3 expression at 0.05 uM measured after 48 hrs by Western blot analysis; type: functional, cell-based; summary of the method: as §1
KB-VIN [11] = experiment: Induction of apoptosis in human KB-VIN cells assessed as increase in activated gammaH2AX expression at 0.05 uM measured after 48 hrs by Western blot analysis; type: functional, cell-based; summary of the method: as §1
KB7D [12] = experiment: Induction of apoptosis in human KB7D cells assessed as increase in cleaved caspase-9 expression at 0.01 to 0.1 uM measured after 48 hrs by Western blot analysis; type: functional, cell-based; details: dose 0.01-0.1 µM; summary of the method: as §2
KB7D [13] = experiment: Induction of apoptosis in human KB7D cells assessed as increase in activated gammaH2AX expression at 0.01 to 0.1 uM measured after 48 hrs by Western blot analysis; type: functional, cell-based; details: dose 0.01-0.1 µM; summary of the method: as §1
Tubulin (Homo sapiens) [14] = target: T2, Tubulin (Homo sapiens) (UniProt P68371+Q9H4B7+P0DPH7+P68366+Q13509+Q71U36+P04350+Q3ZCM7+P07437+P68363+Q9BQE3+Q6PEY2+Q13885+Q9BVA1+Q9BUF5); experiment: Induction of microtubule disruption in human KB7D cells at 0.05 uM measured after 24 hrs by DAPI staining based deconvolution fluorescence microscopic analysis; type: cell-based
Summary of the method: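 Cells on glass coverslips treated 24 h, fixed in 4% paraformaldehyde for 15 min, and permeabilized with 0.5% Triton X-100. Blocked in PBS/2% BSA, stained with anti-beta-tubulin (1:250) and Alexa 488 anti-mouse (1:250), and mounted with DAPI. Imaged by wide-field deconvolution microscopy.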

Tubulin (Homo sapiens) [15] = target: T2, Tubulin (Homo sapiens); experiment: Induction of microtubule disruption in human KB-VIN cells assessed as polymerized fraction at 0.1 uM measured after 16 hrs by SDS-PAGE analysis (reference value: 23.1 to 25.5%); type: cell-based
Summary of the method: (§3)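 KB-Vin or KB-7D cells treated 16 h, then lysed 5 min at 37 °C in the dark in hypotonic buffer (1% NP-40, 1 mmol/L MgCl2, 2 mmol/L EGTA, 50 mmol/L Tris-HCl pH 6.8, protease inhibitors). Spun 13000 rpm, 10 min, room temperature. Soluble supernatant and resuspended polymerized pellet run on SDS-PAGE.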

Tubulin (Homo sapiens) [16] = target: T2, Tubulin (Homo sapiens); experiment: Induction of microtubule disruption in human KB-VIN cells assessed as polymerized fraction at 1 uM measured after 16 hrs by SDS-PAGE analysis (reference value: 23.1 to 25.5%); type: cell-based; summary of the method: as §3
Tubulin (Homo sapiens) [17] = target: T2, Tubulin (Homo sapiens); experiment: Induction of microtubule disruption in human KB7D cells assessed as polymerized fraction at 0.01 uM measured after 16 hrs by SDS-PAGE analysis (reference value: 26.4 to 29%); type: cell-based; summary of the method: as §3
Tubulin (Homo sapiens) [18] = target: T2, Tubulin (Homo sapiens); experiment: Induction of microtubule disruption in human KB7D cells assessed as polymerized fraction at 0.1 uM measured after 16 hrs by SDS-PAGE analysis (reference value: 26.4 to 29%); type: cell-based; summary of the method: as §3

With `COc1ccc(S(=O)(=O)Nc2ccccc2NCc2ccc(C(=O)Nc3ccccc3N)cc2)cc1` the IC50 (Histone deacetylase 8) was greater than 10 µM, the Activity (KB-VIN [1]) was “Dose-dependent effect” and the Activity (KB-VIN [2]) was “Dose-dependent effect”. For the same compound, the Activity (KB7D [3]) was “Dose-dependent effect”, the Activity (KB7D [4]) was “Dose-dependent effect” and the Activity (KB7D [5]) was “Dose-dependent effect”. For the same compound, the Activity (KB7D [6]) was “Dose-dependent effect”, the Activity (KB-VIN [7]) was “Active” and the Activity (KB-VIN [8]) was “Active”. For the same compound, the Activity (KB-VIN [9]) was “Active”, the Activity (KB-VIN [10]) was “Active” and the Activity (KB-VIN [11]) was “Active”. The Activity (KB7D [12]) was “Active”, the Activity (KB7D [13]) was “Active” and the Activity (Tubulin (Homo sapiens) [14]) was “Active”. It also gave an Activity (Tubulin (Homo sapiens) [15]) of 20.4%, an Activity (Tubulin (Homo sapiens) [16]) of 17.8% and an Activity (Tubulin (Homo sapiens) [17]) of 14.4%. The Activity (Tubulin (Homo sapiens) [18]) was 13.3%.
